Assay results taken from ChEMBL document CHEMBL1146236, “Antineoplastic agents. 560. Isolation and structure of kitastatin 1 from an Alaskan Kitasatospora sp” (2007).
In brackets after ≈: the same amount, converted by molar mass.

What was measured:
DU-145 = test: Growth inhibition of human DU145 cells after 48 hrs by sulforhodamine B assay; format: functional; conditions: DU-145, 48 h
Summary of the method: (§1)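 Cells in 5% fetal bovine serum/RPMI1640 were seeded and preincubated 24 h, then exposed to serial compound dilutions for 48 h. Plates were TCA-fixed, stained with sulforhodamine B and read by microplate reader. ED50 (concentration giving 50% reduction in net protein increase) was calculated from optical density data.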

KM-20L2 = test: Growth inhibition of human KM20L2 cells after 48 hrs by sulforhodamine B assay; format: functional; conditions: KM-20L2, 48 h; summary of the method: as §1
MCF7 = test: Growth inhibition of human MCF7 cells after 48 hrs by sulforhodamine B assay; format: functional; conditions: MCF7, 48 h; summary of the method: as §1
P388 = test: Growth inhibition of mouse P388 cells after 48 hrs by Coulter particle counting; conditions: P388, 48 h, read-out: ED50 (the source's name)
Micrococcus luteus = test: Antibacterial activity against Micrococcus luteus Presque Isle 456; format: functional
Summary of the method: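 Broth microdilution susceptibility test per NCCLS standards, strain Presque Isle 456. Compound reconstituted in sterile DMSO, diluted in the appropriate medium immediately before testing. MIC taken as the lowest concentration giving complete inhibition of visible growth (optically clear).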

BXPC-3 = test: Growth inhibition of human BXPC3 cells after 48 hrs by sulforhodamine B assay; format: functional; conditions: BXPC-3, 48 h; summary of the method: as §1
SF-268 = test: Growth inhibition of human SF268 cells after 48 hrs by sulforhodamine B assay; format: functional; conditions: SF-268, 48 h; summary of the method: as §1
NCI-H460 = test: Growth inhibition of human NCI-H460 cells after 48 hrs by sulforhodamine B assay; format: functional; conditions: NCI-H460, 48 h; summary of the method: as §1
Cryptococcus neoformans = test: Antifungal activity against Cryptococcus neoformans ATCC 90112; format: functional
Summary of the method: (§2)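 Broth microdilution susceptibility testing, following NCCLS reference methods (M7-A5 for bacteria, M27-A2 for yeasts). Compounds reconstituted in sterile DMSO and diluted in the appropriate medium just before testing. MIC was the lowest concentration giving complete inhibition of visible growth (optically clear).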

Enterococcus faecalis = test: Antibacterial activity against Enterococcus faecalis ATCC 29212; format: functional; summary of the method: as §2

Structure (SMILES)	GI50 (DU-145) [ng/mL]	GI50 (KM-20L2) [ng/mL]	GI50 (MCF7) [ng/mL]	EC50 (P388) [µg/mL]	MIC (Micrococcus luteus) [µg/mL]	GI50 (BXPC-3) [µg/mL]	GI50 (SF-268) [ng/mL]	GI50 (NCI-H460) [ng/mL]	MIC (Cryptococcus neoformans) [µg/mL]	MIC (Enterococcus faecalis) [µg/mL]
CCC(C)[C@@H]1OC(=O)[C@H](C)OC(=O)[C@@H](NC(=O)c2cccc(NC=O)c2O)[C@@H](C)OC(=O)[C@H](C(C)C)OC(=O)C(C)(C)C(=O)[C@H](CC(C)C)NC1=O (stereo not given in full)	< 0.1	0.58 (≈ 0.79 nM)	0.64 (≈ 0.872 nM)	0.033 (≈ 45 nM)	64 (≈ 87200 nM)	1.2 (≈ 1640 nM)	16 (≈ 21.8 nM)	0.63 (≈ 0.859 nM)		
CCC(C)[C@@H]1OC(=O)[C@H](C)OC(=O)[C@@H](NC(=O)c2cccc(N)c2O)[C@@H](C)OC(=O)[C@H](CC(C)C)OC(=O)C(C)(C)C(=O)[C@H](CC(C)C)NC1=O (stereo not given in full) [KITASTATIN]	2.6 (≈ 3.61 nM)	2.4 (≈ 3.33 nM)	4 (≈ 5.56 nM)	0.045 (≈ 62.5 nM)		0.0066 (≈ 9.17 nM)	3.5 (≈ 4.86 nM)	< 1	64 (≈ 88900 nM)	64 (≈ 88900 nM)
CCC(C)[C@@H]1OC(=O)[C@H](C)OC(=O)[C@@H](NC(=O)c2cccc(NC=O)c2O)[C@@H](C)OC(=O)[C@H](CC(C)C)OC(=O)C(C)(C)C(=O)[C@H](CC(C)C)NC1=O (stereo not given in full) [RESPIRANTIN]	0.18 (≈ 0.241 nM)	0.6 (≈ 0.802 nM)	0.6 (≈ 0.802 nM)	0.0037 (≈ 4.95 nM)		0.47 (≈ 628 nM)	1.6 (≈ 2.14 nM)	0.6 (≈ 0.802 nM)	2 (≈ 2670 nM)	
